The Ki is a measure of affinity in units of concentration, obtained from inhibition or displacement. Lower therefore signals higher affinity. As a reminder, the IC50 is the concentration that inhibits the measured activity by half. A high value points to weaker potency in that assay.

Among the data in ChEMBL document CHEMBL3112440, “Design, synthesis, and SAR of a series of activated protein C (APC) inhibitors with selectivity against thrombin for the treatment of haemophilia” (Bioorg Med Chem Lett, 2014) are Ki, IC50 and Ratio IC50 values, retold here.

Each structure is given as a SMILES string.

One test deals with T1, Coagulation factor XI (Homo sapiens, UniProt P03951). The test is described as follows: Competitive inhibition of human coagulation factor 11a using S-2366 as substrate. Put shortly:
(§1)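 Ki values were calculated from the IC50 values measured in the enzyme screening assays.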
Take `N=C(N)NCCC[C@H](NC(=O)[C@@H](CC1CCCCC1)NCCC(=O)O)C(=O)NCc1ccc(C(=N)N)cc1`: the inhibition constant Ki is over 19000 nM.
Same read-out and setting: next, `N=C(N)c1ccc(CNC(=O)C(Cc2ccc(CN)cc2)NC(=O)[C@@H](CC2CCCCC2)NCC(=O)O)cc1` (mixture of isomers): 19000 nM; `N=C(N)c1ccc(CNC(=O)[C@H](Cc2ccc(N)cc2)NC(=O)[C@@H](CC2CCCCC2)NCC(=O)O)cc1`: 300 nM.

For the next test, the target named is T2, Coagulation factor X (Homo sapiens, UniProt P00742). The test can be described thus: Competitive inhibition of human coagulation factor 10a using S-2765 as substrate. In outline:
as §1
`N=C(N)c1ccc(CNC(=O)C(Cc2ccc(CN)cc2)NC(=O)[C@@H](CC2CCCCC2)NCC(=O)O)cc1` (mixture of isomers): the affinity corresponds to a Ki of 14000 nM.
Take `N=C(N)c1ccc(CNC(=O)[C@H](Cc2ccc(N)cc2)NC(=O)[C@@H](CC2CCCCC2)NCC(=O)O)cc1`: the inhibition constant Ki is over 15000 nM.

For the next test, the target named is T3, Prothrombin (Homo sapiens, UniProt P00734). The test can be described thus: Competitive inhibition of human thrombin using S-2366 as substrate. Put shortly: as §1
Molecule `N=C(N)NCCC[C@H](NC(=O)[C@@H](CC1CCCCC1)NCC(=O)O)C(=O)NCc1ccc(C(=N)N)cc1` returned a Ki of 1000 nM.
On to `N=C(N)c1ccc(CNC(=O)[C@H](CC2CCCN2)NC(=O)[C@@H](CC2CCCCC2)NCC(=O)O)cc1` (mixture of isomers), for which the inhibition constant (Ki) turned out to be 4000 nM.
Still for that read-out and setting: in the case of `N=C(N)NCCC[C@H](NC(=O)[C@@H](CC1CCCCC1)NCCC(=O)O)C(=O)NCc1ccc(C(=N)N)cc1` it was 3000 nM; in that of `N=C(N)c1ccc(CNC(=O)C(Cc2ccc(CN)cc2)NC(=O)[C@@H](CC2CCCCC2)NCC(=O)O)cc1` (mixture of isomers), 2000 nM; in that of `N=C(N)c1ccc(CNC(=O)[C@H](Cc2ccc(N)cc2)NC(=O)[C@@H](CC2CCCCC2)NCC(=O)O)cc1`, 500 nM.

The target of a further test is T4, Vitamin K-dependent protein C (Homo sapiens, UniProt P04070). The test can be described thus: Competitive inhibition of human APC using S-2366 as substrate. In outline: as §1
Regarding `N=C(N)NCCC[C@H](NC(=O)[C@@H](CC1CCCCC1)NCC(=O)O)C(=O)NCc1ccc(C(=N)N)cc1`, the affinity, expressed as Ki, was 100 nM.
On the same count and under the same terms, next, `N=C(N)c1ccc(CNC(=O)[C@H](CC2CCCN2)NC(=O)[C@@H](CC2CCCCC2)NCC(=O)O)cc1` (mixture of isomers): 1600 nM; `N=C(N)NCCC[C@H](NC(=O)[C@@H](CC1CCCCC1)NCCC(=O)O)C(=O)NCc1ccc(C(=N)N)cc1`: 800 nM.
For `N=C(N)c1ccc(CNC(=O)C(Cc2ccc(CN)cc2)NC(=O)[C@@H](CC2CCCCC2)NCC(=O)O)cc1` (mixture of isomers), the affinity corresponds to a Ki of 300 nM.
Take `N=C(N)c1ccc(CNC(=O)[C@H](Cc2ccc(N)cc2)NC(=O)[C@@H](CC2CCCCC2)NCC(=O)O)cc1`: the Ki was 40 nM.

For a further test, the target named is T1, Coagulation factor XI. The test is described as follows: Inhibition of human coagulation factor 11a using S-2366 as substrate preincubated for 300 seconds followed by substrate addition measured after 40 mins by spectrophotometric analysis.
With `N=C(N)NCCC[C@H](NC(=O)[C@@H](CC1CCCCC1)NCCC(=O)O)C(=O)NCc1ccc(C(=N)N)cc1`, the concentration for half-maximal inhibition (IC50) is over 44000 nM.
The same measure, in the same setting: in the case of `N=C(N)c1ccc(CNC(=O)C(Cc2ccc(CN)cc2)NC(=O)[C@@H](CC2CCCCC2)NCC(=O)O)cc1` (mixture of isomers) it was 43000 nM.
The same measure, in the same setting: next, `N=C(N)c1ccc(CNC(=O)[C@H](Cc2ccc(N)cc2)NC(=O)[C@@H](CC2CCCCC2)NCC(=O)O)cc1`: 580 nM.

The next test deals with T2, Coagulation factor X. The test can be described thus: Inhibition of human coagulation factor 10a using S-2765 as substrate preincubated for 300 seconds followed by substrate addition measured after 40 mins by spectrophotometric analysis.
In the case of `N=C(N)c1ccc(CNC(=O)C(Cc2ccc(CN)cc2)NC(=O)[C@@H](CC2CCCCC2)NCC(=O)O)cc1` (mixture of isomers), half-maximal inhibition (IC50) was put at 42000 nM.
In the case of `N=C(N)c1ccc(CNC(=O)[C@H](Cc2ccc(N)cc2)NC(=O)[C@@H](CC2CCCCC2)NCC(=O)O)cc1`, the half-inhibitory concentration (IC50) was over 44000 nM.

The species named for another test is Homo sapiens. The test is described as follows: Selectivity ratio of IC50 for human thrombin to IC50 for human APC.
As for `N=C(N)NCCC[C@H](NC(=O)[C@@H](CC1CCCCC1)NCC(=O)O)C(=O)NCc1ccc(C(=N)N)cc1`, the Ratio IC50 amounted to 2.8.
On to `N=C(N)c1ccc(CNC(=O)[C@H](CC2CCCN2)NC(=O)[C@@H](CC2CCCCC2)NCC(=O)O)cc1` (mixture of isomers), for which the Ratio IC50 worked out at 1.3.
Same read-out and setting: next, `N=C(N)NCCC[C@H](NC(=O)[C@@H](CC1CCCCC1)NCCC(=O)O)C(=O)NCc1ccc(C(=N)N)cc1`: 1.8.
Still for that read-out and setting: next, `N=C(N)c1ccc(CNC(=O)C(Cc2ccc(CN)cc2)NC(=O)[C@@H](CC2CCCCC2)NCC(=O)O)cc1` (mixture of isomers): 3.3; `N=C(N)c1ccc(CNC(=O)[C@H](Cc2ccc(N)cc2)NC(=O)[C@@H](CC2CCCCC2)NCC(=O)O)cc1`: 6.9.

Another test deals with T3, Prothrombin. The test can be described thus: Inhibition of human thrombin using S-2366 as substrate preincubated for 300 seconds followed by substrate addition measured after 40 mins by spectrophotometric analysis.
`N=C(N)NCCC[C@H](NC(=O)[C@@H](CC1CCCCC1)NCC(=O)O)C(=O)NCc1ccc(C(=N)N)cc1` yielded a half-inhibitory concentration (IC50) of 1300 nM.
On the same count and under the same terms, next, `N=C(N)c1ccc(CNC(=O)[C@H](CC2CCCN2)NC(=O)[C@@H](CC2CCCCC2)NCC(=O)O)cc1` (mixture of isomers): 7000 nM.
Same read-out and setting: in the case of `N=C(N)NCCC[C@H](NC(=O)[C@@H](CC1CCCCC1)NCCC(=O)O)C(=O)NCc1ccc(C(=N)N)cc1` it was 5200 nM; in that of `N=C(N)c1ccc(CNC(=O)C(Cc2ccc(CN)cc2)NC(=O)[C@@H](CC2CCCCC2)NCC(=O)O)cc1` (mixture of isomers), 3700 nM; in that of `N=C(N)c1ccc(CNC(=O)[C@H](Cc2ccc(N)cc2)NC(=O)[C@@H](CC2CCCCC2)NCC(=O)O)cc1`, 900 nM.

For a further test, the target named is T4, Vitamin K-dependent protein C. The test is described as follows: Inhibition of human APC using S-2366 as substrate preincubated for 300 seconds followed by substrate addition measured after 40 mins by spectrophotometric analysis.
For `N=C(N)NCCC[C@H](NC(=O)[C@@H](CC1CCCCC1)NCC(=O)O)C(=O)NCc1ccc(C(=N)N)cc1`, the IC50 worked out at 470 nM.
In turn, `N=C(N)c1ccc(CNC(=O)[C@H](CC2CCCN2)NC(=O)[C@@H](CC2CCCCC2)NCC(=O)O)cc1` (mixture of isomers) showed a concentration for half-maximal inhibition (IC50) of 5600 nM.
The same measure, in the same setting: in the case of `N=C(N)NCCC[C@H](NC(=O)[C@@H](CC1CCCCC1)NCCC(=O)O)C(=O)NCc1ccc(C(=N)N)cc1` it was 2800 nM; in that of `N=C(N)c1ccc(CNC(=O)C(Cc2ccc(CN)cc2)NC(=O)[C@@H](CC2CCCCC2)NCC(=O)O)cc1` (mixture of isomers), 1100 nM.
Same read-out and setting: next, `N=C(N)c1ccc(CNC(=O)[C@H](Cc2ccc(N)cc2)NC(=O)[C@@H](CC2CCCCC2)NCC(=O)O)cc1`: 130 nM.
